In the library only some 1.8% were active in any assay of this set; here they are far more common.
DDE Tn6 FP inh – inhibitors of Tn6 peptide binding to human fibrin DD(E); P02675; Fibrin DD(E) TRITC-Tn6 fluorescence polarization displacement; inhibition, % at 8.3 µM; 370,000 tested, 0.21% active; AID 720509;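 active = inhibition above a per-campaign cutoff: mean of compounds within control limits plus 3 SD, cut at about 15% in these data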;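 note: 0% = median of all compound wells on the plate and 100% = blocking peptide control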
Target sequence (P02675 whole entry, looked up): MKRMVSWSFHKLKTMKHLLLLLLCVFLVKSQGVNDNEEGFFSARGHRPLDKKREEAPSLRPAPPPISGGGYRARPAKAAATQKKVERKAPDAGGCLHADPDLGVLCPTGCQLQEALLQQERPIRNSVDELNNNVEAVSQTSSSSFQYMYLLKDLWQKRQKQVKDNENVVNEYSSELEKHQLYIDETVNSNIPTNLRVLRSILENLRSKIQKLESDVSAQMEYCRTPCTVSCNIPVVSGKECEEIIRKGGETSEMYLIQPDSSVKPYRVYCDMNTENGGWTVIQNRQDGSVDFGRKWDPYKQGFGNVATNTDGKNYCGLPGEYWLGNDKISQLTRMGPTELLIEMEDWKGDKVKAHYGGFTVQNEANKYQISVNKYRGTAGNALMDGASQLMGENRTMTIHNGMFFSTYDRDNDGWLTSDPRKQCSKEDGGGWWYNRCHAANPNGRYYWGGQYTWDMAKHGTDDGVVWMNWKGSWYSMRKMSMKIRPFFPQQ
Tn7 DDE FP – DD(E)-Tn7 binding inhibition, primary FP screen. FP displacement of FITC-Tn7 peptide from fibrin DD(E); 0% = median of compound wells per plate. inhibition, % at 8.3 µM. 370,000 tested, 0.13% active. AID 720508;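 active = inhibition above the mean of compounds falling within the control limits plus 3 SD of them, cut at about 14% in these data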;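 note: 0% = plate median of compound wells and 100% = 10 µM Aha-Tn7 peptide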
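Test system: human clot-derived fibrin DD(E) complex / Quantity: 2 µM final DD(E) protein / Incubation: 10 min plus 3 h, room temperature / Measured by: fluorescence polarization / Benchmarks: high control of 10 µM Aha-Tn7 peptide / Replicates: singlicate testing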
HTRA1 inhibitor – HTRA1 (human) protease inhibition; 340,000 tested, 0.5% active; inhibition, % at 5.96 µM; Q92743; recombinant HTRA1, FP-rhodamine activity-based probe, fluorescence polarization; in the data active = inhibition above about 36%;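 note: 0% = enzyme with DMSO and 100% = wells lacking enzyme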
TCR-CD3 inh – blocks the human TCR-CD3 interaction; TAMRA-labeled TCR probe fluorescence, biochemical; inhibition, % at 9.4 µM; 360,000 tested, 0.37% active; AID 651800; in the data active = inhibition above about 19%;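 note: recombinant mutant TCR 2C K166C tagged with TAMRA read by polarization; 0% = receptor in buffer alone and 100% = receptor with positive control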
SIAE primary – inhibitors of human sialic acid acetylesterase SIAE. inhibition, % at 9.66 µM. 370,000 tested, 0.69% active. Q9HAT2. SIAE FP-Rh probe binding, fluorescence polarization. AID 1053197;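 active = inhibition above a cutoff: mean of compounds within the control limits plus 3 SD of those, cut at about 17% in these data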;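 note: 0% = plate median of compound wells and 100% = probe without SIAE protein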
ABHD4 inh – ABHD4 (mouse) inhibition, primary FP screen; inhibition, % at 8.92 µM; 370,000 tested, 0.54% active; purified mABHD4, FP-Rh probe fluorescence polarization;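 active = inhibition exceeding the mean over every tested compound plus 3 SD, cut at about 30% in these data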;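 note: 0% = plate median of compound wells and 100% = S159A mutant with DMSO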
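Assay system: Wild-type mouse ABHD4 protein | Medium: HEPES pH 7.0 buffer, 150 mM NaCl, 0.01% Pluronic F-127 | Incubation: Enzyme–compound pre-incubation 45 min, then probe 60 min, both 25 °C | Technique: Fluorescence polarization with parallel and perpendicular emission, 525/598 nm | Evaluation: % inhibition of FP-Rh probe binding versus controls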
SIAE inh conf – human SIAE inhibition, confirmation; 2,300 tested, 13% active; shares compounds with SIAE primary; SIAE FP-Rh activity-based probe, fluorescence polarization; inhibition, % at 9.66 µM;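 active = mean inhibition of the replicates above the hit cutoff set in the primary screen, cut at about 17% in these data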;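 note: 0% = SIAE with DMSO and probe and 100% = probe without SIAE; inhibitors lower polarization as more probe stays unbound to SIAE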
* marks the source's active call; other numbers are inactive results; nt = no result given.

SMILES	DDE Tn6 FP inh	Tn7 DDE FP	HTRA1 inhibitor	TCR-CD3 inh	SIAE primary	ABHD4 inh	SIAE inh conf
CCCCN(C(=O)C(C)N1C(=O)c2ccccc2C1=O)c1c(N)n(CCCC)c(=O)[nH]c1=O (stereo not drawn)	1	-2	-1	-5	19*	0	-5
CCc1ccc(NC(=O)Nc2ccc3c(c2)N(C)C(=O)CS3)cc1	-14	-10	-17	5	24*	4	1
CCCCNC(=O)/C=C1\Sc2ccccc2NC1=O	-5	6	1	-2	0	-3	nt
COc1ccc(/C(C)=N/N=C2/NC(=O)CC(C(=O)O)S2)cc1 (stereo not drawn)	4	-6	1	5	22*	1	0
c1cc2c(cc1-c1cnc3n1CCC3)OCCO2	-3	1	2	-4	17*	0	-4
COC(=O)[C@]12C[C@H](CC(=O)NCc3ccc(OC)c(OC)c3)C(=O)N(CCC3=CCCCC3)C1=C[C@H](C(C)C)O[C@@H]2C1CC1	3	2	nt	nt	-2	-2	nt
CC(C)CCNC(=O)C1CCN(c2cncnc2)CC1	8	12	nt	nt	4	-1	nt
O=[N+]([O-])c1ccc(N2CCN(Cc3ccc4c(c3)OCO4)CC2)nc1	2	3	3	-9	24*	-5	0
O=C(Cc1ccc(F)cc1)N1CCN(c2ccc([N+](=O)[O-])cc2)CC1	2	-5	6	4	20*	-2	5
CCC(CCC(=O)Nc1cccc([N+](=O)[O-])c1)C(=O)O (stereo not drawn)	5	-2	-3	5	23*	2	4
COc1ccc(C(=O)NCCn2ccc3ccccc32)cc1OC	3	1	-6	-1	22*	2	0
C[C@@H]1ON(C)[C@H]2C[C@H]3c4cc(N5CCN(C)CC5)ccc4CCN3C[C@@H]12	1	-6	nt	1	-5	-2	nt
O=C(/C=C/c1ccco1)NC(=S)Nc1cccc([N+](=O)[O-])c1	-3	0	7	3	23*	21	-16
Cc1ccc(S(=O)(=O)c2ccc(C)cc2)cc1	11	0	0	2	-11	1	nt
Nn1c(SCC(=O)N2CCOCC2)nnc1-c1cc(-c2ccc(Cl)cc2)n[nH]1	2	-4	nt	nt	4	5	nt
CCC(=O)NCCSc1c[nH]c2ccccc12	-1	-5	-4	-1	1	-2	nt
CC(C)N1CC2(CC(c3ccccc3F)=NO2)CN1C(=O)c1ccc(C(C)(C)C)cc1 (stereo not drawn)	-1	-2	-25	-9	-2	6	nt
N#CCCN(C(=O)COC(=O)CNS(=O)(=O)c1ccc2ccccc2c1)c1ccccc1	-4	6	0	-5	23*	2	4
NC(=S)NNc1ccnc2cc(Cl)ccc12	8	2	0	-9	20*	14	2
CC(=O)N1CCc2c1cccc2S(=O)(=O)NC(CC(C)C)C(=O)Nc1ccc(Cl)c(Cl)c1 (stereo not drawn)	-9	6	nt	nt	-3	-1	nt
CCC(CO)Oc1cc(NCc2ccc(Cl)cc2Cl)c2ncn(C(C)C)c2c1 (stereo not drawn)	-11	2	9	-1	19*	28	8
O=C(COC(=O)c1cc(Cl)ccc1O)NCCC1=CCCCC1	-3	-4	1	-4	17*	-1	0
Cn1c(=O)c(Nc2ccc(Cl)cc2)c2c3c(cccc31)C(=O)c1ccccc1-2	4	36*	nt	42*	31*	42*	35*
O=c1c2cn[nH]c2[nH]c(=S)n1-c1cccc2ccccc12	-6	6	-6	9	23*	0	3
Cc1ccccc1C(=O)Nc1ccccc1	-1	-9	0	3	2	-1	nt
SMILES	DDE Tn6 FP inh	Tn7 DDE FP	HTRA1 inhibitor	TCR-CD3 inh	SIAE primary	ABHD4 inh	SIAE inh conf
COc1ccc(-n2c(=S)[nH]c3cc(C(=O)Nc4cc(OC)c(OC)c(OC)c4)ccc3c2=O)c(OC)c1	4	-2	1	-1	17*	-1	2
COc1ccc(Oc2cn[nH]c2-c2ccc(O)cc2O)cc1	-8	1	6	4	19*	-3	0
C=CC[C@@]1(c2ccccc2)Oc2ccccc2-c2nc3ccccc3nc21	-1	0	nt	nt	-5	-11	nt
Cc1ccc(C2(C)NC(=O)N(CC(=O)Nc3ccc(N4CCOCC4)cc3N3CCOCC3)C2=O)cc1 (stereo not drawn)	2	-2	-1	4	19*	-3	1
CC(COc1ccc(Cl)cc1)CN1CCC(C(O)(c2ccccc2)c2ccccc2)CC1 (stereo not drawn)	7	-9	nt	nt	-5	14	nt
COC(=O)c1ccc(Sc2ccc(C)cc2)c(N)c1	-8	-4	-12	2	5	5	nt
Cc1[nH][nH]c(=O)c1N=Nc1ccccc1Cl	1	2	4	-2	-1	-4	nt
CC1(c2nnnn2-c2ccc(F)cc2)CCCC(=O)N1CCc1c[nH]c2ccccc12 (stereo not drawn)	-3	0	nt	nt	1	-1	nt
CCc1noc(C)c1C(=O)Oc1ccc(N(C)S(=O)(=O)c2ccc(C)cc2)cc1	nt	nt	29	nt	nt	nt	nt
O=C1[C@H]2[C@@H](c3ccc(C(F)(F)F)cc3)N[C@]3(CCCN(Cc4ccc(C(F)(F)F)cc4)C3=O)[C@H]2C(=O)N1Cc1ccccc1	-5	7	-38	7	-8	-18	nt
O=C(OCC(=O)N1CCN(C(=O)c2ccco2)CC1)c1ccccc1NCCO	3	5	7	-8	24*	4	1
COC(=O)C(CN)CN1C(=O)c2ccccc2C1=O (stereo not drawn)	-5	1	nt	nt	1	4	nt
O=C(Oc1cccc(-n2cnnn2)c1)C1CCCCC1	-1	-1	-3	6	23*	-2	17*
Nc1ccc(C(=O)O)cc1S(=O)(=O)O	9	2	2	-6	25*	2	-3
COc1ccc(-n2nnc3c(=O)n(CC(=O)Nc4cc(C)on4)cnc32)cc1OC	4	-2	4	8	24*	0	-1
COC(=O)CSc1nc2ccc(N)cc2s1	3	-3	6	-4	18*	8	6
NC(=O)c1ncn([C@@H]2O[C@H](C(=O)N3CCN(CC(=O)Nc4ccccn4)CC3)[C@@H](O)[C@H]2O)n1	-6	2	nt	-6	7	3	nt
Cc1ccc(C(=O)N2CCC(C(=O)NCc3ccco3)CC2)cc1	1	6	5	-4	1	-4	nt
